Compounds with a hit are over-represented: about 5.1% of the library has one in this group of screens.
M1 ag = M1 muscarinic receptor agonism | CHO-M1 cells, Fluo-4 calcium fluorescence, agonist mode; hits give high values | B-score at 10 µM | 3% of 64,000 active;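 active means fluorescence rise, raw or as B-score row- and column-corrected plate score, outside the 99.7% band of its plate's samples, either direction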
BAP1 inh = blocks human BAP1 ubiquitin-AMC hydrolysis. Q92560. recombinant BAP1, Ub-AMC hydrolysis fluorescence kinetic; hits give low values. calls only at 20 µM. 0.48% of 72,000 active. AID 436;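 active means activity remaining at or below 50% of control, provided the compound also passes the data quality filters; inactive means the rest, including low values that fail the filters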;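 further: 100% = DMSO wells rate and 0% = substrate alone blank rate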
tolC growth inh = E. coli tolC mutant growth inhibition. E. coli BW25113 tolC mutant growth, OD615. growth inhibition, % at 10 µM (by protocol). 2.2% of 65,000 active. AID 573;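 active means growth inhibition at or above a cutoff equal to the mean over every tested compound plus 3 SD, cut at about 60% in these data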;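 further: growth measured after 20 h incubation at 37 °C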
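System: E. coli ΔtolC::kan strain BW25113; Buffer or medium: LB broth supplemented with 50 µg/mL kanamycin; Compound: 10 µM final, single dose; Incubation: bacterial growth with compound for 20 h at 37 °C; Signal: A615 absorbance measurement; Evaluation: growth inhibition in percent.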
E coli WT exp = growth inhibitors of E. coli BW25113 wild type; growth inhibition, % at 100 µM; AID 710; 0.15% of 98,000 active; OD600 absorbance;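 active means growth inhibition above about 50% at one test dose, limit read from the data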;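 further: growth measured after 20 h incubation at 37 °C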
Hsp90 block = displaces geldanamycin probe from tumor Hsp90 | NCI-N417 lysate Hsp90, Cy3B-geldanamycin FP displacement | inhibition, % at 30 µM | 0.35% of 64,000 active | AID 429;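 active means inhibition above 50%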;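 further: 0% = tracer plus lysate wells and 100% = tracer alone without lysate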
M1 antag = antagonists of rat M1 muscarinic receptor; 3.4% of 64,000 active; B-score at 10 µM; P08482; CHO-M1 cells, Fluo-4 calcium, ACh EC80 antagonist mode; hits give low values;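 active means calcium fluorescence response, raw or row-and-column corrected B-score, differing from the plate sample mean either way at a set confidence level, mostly lower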
Target sequence (P08482 whole entry, looked up): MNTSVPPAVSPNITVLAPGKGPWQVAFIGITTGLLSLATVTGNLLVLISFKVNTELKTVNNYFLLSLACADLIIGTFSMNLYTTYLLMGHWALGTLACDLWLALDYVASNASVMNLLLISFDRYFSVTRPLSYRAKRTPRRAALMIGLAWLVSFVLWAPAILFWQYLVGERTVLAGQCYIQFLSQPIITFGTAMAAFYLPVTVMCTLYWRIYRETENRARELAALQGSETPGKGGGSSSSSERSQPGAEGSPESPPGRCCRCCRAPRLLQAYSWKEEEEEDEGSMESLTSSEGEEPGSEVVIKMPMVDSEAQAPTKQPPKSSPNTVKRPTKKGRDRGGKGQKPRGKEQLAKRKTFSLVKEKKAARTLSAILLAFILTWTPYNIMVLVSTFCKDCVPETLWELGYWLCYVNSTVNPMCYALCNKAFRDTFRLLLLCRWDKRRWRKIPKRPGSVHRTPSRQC
M1 antag conf = M1 muscarinic receptor (rat) antagonism, confirmed. shares compounds with M1 antag. CHO-M1 cells, Fluo-4 calcium, ACh EC80 antagonism; hits give low values. calcium response (max-min fluorescence) at 10 µM. 43% of 1,700 active;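 active means calcium response below the same-plate mean of wells given acetylcholine alone at its 80%-effect dose, minus 3 SD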;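 further: raw fluorescence intensity difference in arbitrary instrument units and not normalized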
mGluR4 antag = acts on human mGluR4 in M1 antagonist selectivity test | 0.9% of 1,700 active | CHO-mGluR4 calcium flux, Fluo-4 fluorescence, glutamate EC80; hits give low values | AID 678 | fluorescence response (max-min) at 10 µM | shares compounds with M1 antag;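 active means fluorescence response below the plate's average for near-maximal glutamate wells, less 3 SD of those wells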;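 further: raw unnormalized fluorescence span taken in the window right after glutamate addition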
* hit, by the source's call.

How did O=C1C(Cl)=C(N2CCCCCC2)C(=O)N1C1CCCCC1 do in these assays?
BAP1 inh: inactive

Results for CCCCn1c(SCC(=O)Nc2nnc(CC)s2)nc2ccccc2c1=O ?
M1 ag: -0.71; BAP1 inh: inactive; tolC growth inh: -15; E coli WT exp: -8; Hsp90 block: -3; M1 antag: -7.8*; M1 antag conf: 602; mGluR4 antag: 230

How did CCN1CCN(Cc2ccc(NC(=O)Nc3ccccc3Cl)cc2)CC1 do in these assays?
M1 ag: 0.091; BAP1 inh: inactive; tolC growth inh: -13; E coli WT exp: 7; Hsp90 block: -3; M1 antag: -3*; M1 antag conf: 526; mGluR4 antag: 225

What do the screens show for `CCc1cc2c(NCCN3CCCCC3)ncnc2s1`?
M1 ag: 0.5; BAP1 inh: inactive; tolC growth inh: -17; E coli WT exp: 9; Hsp90 block: -3; M1 antag: -4.3*; M1 antag conf: 534*; mGluR4 antag: 196

How did CC(C(=O)N1c2ccccc2Sc2ccccc21)N1C(=O)c2ccccc2C1=O (stereo not given) do in these assays?
BAP1 inh: inactive

How did CCN1CCN(c2cc(C)c3cc(NC(=O)c4cncc(Br)c4)ccc3n2)CC1 do in these assays?
M1 ag: -0.071; tolC growth inh: 12; E coli WT exp: -7; M1 antag: -5*; M1 antag conf: 250*; mGluR4 antag: 228

What do the screens show for `Cc1ccc(NC(=O)Cn2cccc2)c(C)c1`?
E coli WT exp: -10

What do the screens show for `O=C(OCc1nnc(-c2ccccc2)o1)c1cn(-c2ccccc2)nc1-c1ccccc1`?
M1 ag: -0.36; tolC growth inh: 18; E coli WT exp: -24; M1 antag: -0.18

How did C1CCc2nnc(-c3nnc4n3CCCCC4)n2CC1 do in these assays?
M1 ag: 0.36; BAP1 inh: inactive; tolC growth inh: -11; E coli WT exp: 1; Hsp90 block: -2; M1 antag: -1.6

Results for COC(=O)c1ccc(CSc2ccc3nnc(-c4ccccn4)n3n2)o1 ?
M1 ag: 0.3; BAP1 inh: inactive; tolC growth inh: 0; E coli WT exp: -2; Hsp90 block: -2; M1 antag: 0.51

Results for CCOC(=O)Cn1c(=O)oc2cc(S(=O)(=O)N3CCc4ccccc43)ccc21 ?
M1 ag: -2.3; BAP1 inh: inactive; tolC growth inh: 28; E coli WT exp: -2; Hsp90 block: -3; M1 antag: -3.7*; M1 antag conf: 533; mGluR4 antag: 230

Results for COc1ccc(NC(=O)C2CCCCN2CC(=O)OCc2ccccc2)cc1OC (stereo not given) ?
M1 ag: -1; BAP1 inh: inactive; tolC growth inh: -6; E coli WT exp: 8; Hsp90 block: -2; M1 antag: -2.7*; M1 antag conf: 610; mGluR4 antag: 210

How did O=C(Nc1ccc2c(c1)OCO2)c1noc2c1CCCCC2 do in these assays?
M1 ag: 0.057; BAP1 inh: inactive; tolC growth inh: 4; E coli WT exp: 3; Hsp90 block: 3; M1 antag: -4*; M1 antag conf: 387*; mGluR4 antag: 232

What do the screens show for `COc1cc2c(cc1OC)C(C(=O)N1CCN(c3ccccn3)CC1)C(c1cccs1)N(C)C2=O` (stereo not given)?
M1 ag: 0.51; BAP1 inh: inactive; tolC growth inh: 1; E coli WT exp: 1; Hsp90 block: -5; M1 antag: -2.1*; M1 antag conf: 604; mGluR4 antag: 239

What do the screens show for `COc1ccc(CNC(=O)C(C#N)c2nc3ccccc3nc2N2CCN(C)CC2)cc1` (stereo not given)?
M1 ag: 0.43; BAP1 inh: inactive; tolC growth inh: 12; E coli WT exp: -9; Hsp90 block: -2; M1 antag: -0.82

How did CCN(CCCNC(=O)COc1cc(=O)n(C)c2ccccc12)c1cccc(C)c1 do in these assays?
M1 ag: 0.25; BAP1 inh: inactive; tolC growth inh: 14; E coli WT exp: -1; Hsp90 block: 0; M1 antag: -1.9*; M1 antag conf: 630; mGluR4 antag: 250

How did CCOc1cccc(-c2cc(C(=O)Nc3sc(C)cc3C(=O)OC)c3ccccc3n2)c1 do in these assays?
BAP1 inh: inactive

What do the screens show for `N#CC1=C2SCN(c3ccccc3)CN2C(=O)CC1c1cccs1` (stereo not given)?
M1 ag: -0.11; BAP1 inh: inactive; tolC growth inh: -13; E coli WT exp: 1; Hsp90 block: -9; M1 antag: -3.6*; M1 antag conf: 531; mGluR4 antag: 221

What do the screens show for `O=C1OC(N2CCN(C(=O)c3ccco3)CC2)c2ccccc21` (stereo not given)?
M1 ag: -0.019; BAP1 inh: inactive; tolC growth inh: -31; E coli WT exp: 4; Hsp90 block: 3; M1 antag: -3.8*; M1 antag conf: 609; mGluR4 antag: 247

What do the screens show for `c1cncc(-c2noc(-c3cccc4ccccc34)n2)c1`?
E coli WT exp: -15

Results for CC1CCN(CC(C)OC(=O)c2ccc3c(c2)OCCO3)CC1 (stereo not given) ?
M1 ag: 0.041; BAP1 inh: inactive; tolC growth inh: -8; E coli WT exp: 4; Hsp90 block: -1; M1 antag: -12*; M1 antag conf: 92*; mGluR4 antag: 240

What do the screens show for `CC1(C)CC(N2CCC(=O)N(C3CC(C)(C)NC(C)(C)C3)C2)CC(C)(C)N1`?
M1 ag: -0.095; BAP1 inh: inactive; tolC growth inh: -14; E coli WT exp: 0; Hsp90 block: 0; M1 antag: -3.2*; M1 antag conf: 547; mGluR4 antag: 199

What do the screens show for `Cc1ccc(S(=O)(=O)N=C(CSC(N)=O)Nc2ccccc2C)cc1`?
BAP1 inh: inactive

What do the screens show for `CCOCCOC(=O)C1=C(C)NC2=C(C(=O)CCC2)C1c1cccc(Cl)c1` (stereo not given)?
BAP1 inh: inactive

Results for CCOC(=O)N1CCN(C(=O)C2CCC(CNS(=O)(=O)c3ccc(Cl)cc3)CC2)CC1 (stereo not given) ?
M1 ag: 0.22; BAP1 inh: inactive; tolC growth inh: -5; E coli WT exp: -5; Hsp90 block: -2; M1 antag: -2.9*; M1 antag conf: 543; mGluR4 antag: 274

Results for O=C(Cc1ccc(Cl)cc1)Nc1ccccc1CO ?
M1 ag: 0; tolC growth inh: 0; E coli WT exp: 4; M1 antag: -2.5*; M1 antag conf: 613; mGluR4 antag: 236
